# ChEMBL document CHEMBL1130261, “Identification of novel farnesyl protein transferase inhibitors using three-dimensional database searching methods” (J Med Chem, 1997)
# What was measured:
# Type in all cases: protein-complex assay
# [1] = target: T1, Protein farnesyltransferase (Homo sapiens, UniProt P49354+P49356); assay: Inhibitory activity against farnesyltransferase (FPT) (20 ug/mL)
# How it was run: (§1)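 Primary scintillation proximity assay (SPA) following the kit protocol, with a biotinylated substrate peptide bearing the K-Ras carboxy-terminal sequence.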
# [2] = target: T1, Protein farnesyltransferase; assay: Inhibitory activity against recombinant human farnesyltransferase
# [3] = target: Geranylgeranyl transferase type I (Homo sapiens, UniProt P49354+P53609); assay: Inhibitory activity against Geranylgeranyl transferase type I
# [4] = target: Protein farnesyl/geranylgeranyl transferase (Homo sapiens) (UniProt P49354+P49356+P53609); assay: Selectivity was expressed as the ratio of the Geranylgeranyl transferase type I to FPT inhibitory activities (IC50)
# [5] = target: T1, Protein farnesyltransferase; assay: Inhibition of Farnesyltransferase
# [6] = target: T1, Protein farnesyltransferase; assay: Inhibition of Farnesyltransferase (FPT) in FPT Ras/TCA assay
# How it was run: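 Secondary FPT assay measuring transfer of [³H]farnesyl from [³H]farnesyl pyrophosphate to His₆-H-Ras-CVLS. Labelled protein was collected by TCA precipitation. IC50 values were obtained from this Ras/TCA format.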
# [7] = target: T1, Protein farnesyltransferase; assay: Inhibition of farnesyltransferase (FTP) at 20 ug/mL; how it was run: as §1
Compound,inhibition [1],IC50 [2],also measured
Clc1sccc1CO[C@@H]1c2cc3c(cc2S[C@@H]1Cn1ccnc1)CCCC3,61%,10.8 µM,–
Clc1ccc2c(c1)S[C@H](Cn1ccnc1)[C@@H]2OCc1ccc(Cl)c(Cl)c1,95%,1.2 µM,IC50 [3]: 12.9 µM; Selectivity ratio [4]: 10.8
Clc1ccc(COC2c3c(Cl)cc(Cl)cc3SC2Cn2ccnc2)c(Cl)c1 (stereo not given),60%,12.3 µM,–
Clc1ccc2c(c1)S[C@H](Cn1ccnc1)[C@@H]2OCc1cscn1,90%,10.7 µM,–
O=C(Nc1ccncc1)N1CCC(=C2c3ccc(Cl)cc3CCc3cccnc32)CC1,–,0.87 µM,–
CC(=O)N1CCN(c2nc(CO[C@@H]3c4cc(C(C)(C)C)ccc4S[C@@H]3Cn3ccnc3)ns2)CC1,86%,–,IC50 [3]: > 39 µM
OCc1nccn1C[C@H]1Sc2cc(Cl)ccc2[C@H]1OCc1ccsc1Cl,30%,–,–
O=C(Cc1ccncc1)N1CCC(=C2c3ccccc3CSc3ccccc32)CC1,–,2.3 µM,–
Clc1ccc(COC2c3c(Cl)cccc3SC2Cn2ccnc2)cc1 (stereo not given),95%,1.3 µM,IC50 [5]: 16 µM
O=C(Nc1cccnc1)N1CCN(C2c3ccc(Cl)cc3CCc3cccnc32)CC1 (stereo not given),–,1.3 µM,–
O=C(Cc1ccccn1)N1CCC(=C2c3ccc(Cl)cc3CCc3cccnc32)CC1,–,2 µM,–
Clc1sccc1CO[C@@H]1c2cc(Br)ccc2S[C@@H]1Cn1ccnc1,88%,1.1 µM,IC50 [3]: 14.2 µM; Selectivity ratio [4]: 12.9
Clc1ccc(COC2c3ccc(Cl)cc3SC2Cn2ccnc2)c(Cl)c1 (stereo not given),75%,5.4 µM,–
CC(C)C(CP(=O)(O)C(Cc1ccccc1)NC(=O)OCc1ccccc1)C(=O)N[C@H](Cc1c[nH]c2ccccc12)C(=O)N[C@H](C)C(=O)O (stereo not given in full),–,1 µM,–
Clc1sccc1CO[C@@H]1c2ccc3ccccc3c2S[C@@H]1Cn1ccnc1,76%,1.5 µM,IC50 [3]: 15 µM; Selectivity ratio [4]: 10
Cc1onc(-c2ccccc2)c1CO[C@@H]1c2ccc(Cl)cc2S[C@@H]1Cn1ccnc1,90%,2.5 µM,–
OC1c2ccc(Cl)cc2SC1Cn1ccnc1 (stereo not given),58%,–,–
O=C(Cc1ccncc1)N1CCC(=C2c3ccc(Cl)cc3CCc3ccc[n+]([O-])c32)CC1,–,2.1 µM,–
Clc1ccc2c(c1)C(OCc1c(Cl)cccc1Cl)C(Cn1ccnc1)S2 (stereo not given),85%,5.3 µM,–
Clc1ccc2c(c1)S[C@H](Cn1ccnc1)[C@@H]2OCc1c(Cl)ccc2c1OCO2,80%,3.2 µM,–
C=C1CC2C3C=C(Cl)C4=CC(=O)C(Br)CC4(C)C3CCC2(C)[C@@]1(O)C(C)=O (stereo not given in full),–,1.8 µM,–
Clc1ccc2c(c1)S[C@H](Cn1ccnc1)[C@@H]2OCc1ccsc1,95%,16 µM,–
Clc1sccc1CO[C@@H]1c2ccccc2S[C@@H]1Cn1ccnc1,94%,1.1 µM,IC50 [3]: 46.8 µM; Selectivity ratio [4]: 42.5
Fc1ccc2c(c1)[C@@H](OCc1c(F)cccc1Cl)[C@@H](Cn1ccnc1)S2,94%,2.3 µM,–

Compound,inhibition [1],IC50 [2],also measured
O[C@@H]1c2ccc(C(F)(F)F)cc2S[C@@H]1Cn1ccnc1,42%,–,–
O[C@@H]1c2ccc(F)cc2S[C@@H]1Cn1ccnc1,38%,–,–
O[C@H]1c2cc3c(cc2S[C@H]1Cn1ccnc1)CCCC3,–,> 70 µM,–
O=C(Nc1ccncc1)C1CCN(C2c3ccc(Cl)cc3CCc3cccnc32)CC1 (stereo not given),–,9.2 µM,–
O=C(Cc1cccnc1)N1CCC(=C2c3ccc(Cl)cc3CCc3cccnc32)CC1,–,0.6 µM,–
Clc1cccc2c1S[C@H](Cn1ccnc1)[C@@H]2OCc1ccsc1Cl,92%,6 µM,–
Fc1ccc2c(c1)[C@@H](OCc1ccsc1Cl)[C@@H](Cn1ccnc1)S2,95%,1.8 µM,IC50 [3]: 34.1 µM; Selectivity ratio [4]: 18.9
Fc1ccc2c(c1)[C@@H](OCc1c(Cl)cccc1Cl)[C@@H](Cn1ccnc1)S2,90%,2.7 µM,–
Clc1ccc2c(c1)S[C@H](Cn1ccnc1)[C@@H]2OCc1cnc2cc3c(cc2c1Cl)OCO3,69%,2.5 µM,IC50 [3]: 1.4 µM; IC50 [6]: 3.1 µM; Selectivity ratio [4]: 0.6
FC(F)(F)c1ccc2c(c1)S[C@H](Cn1ccnc1)[C@@H]2OCc1ccsc1Cl,75%,10.7 µM,–
Fc1ccc2c(c1)S[C@H](Cn1ccnc1)[C@@H]2OCc1ccsc1,91%,13.6 µM,–
O=C(Cc1ccccc1)N1CCN(C2c3ccc(Cl)cc3CCc3cccnc32)CC1 (stereo not given),–,2.7 µM,–
Clc1ccc(COC2c3c(Cl)cc(Cl)cc3SC2Cn2ccnc2)cc1 (stereo not given),83%,1.4 µM,IC50 [3]: 18.8 µM; Selectivity ratio [4]: 13.4
Fc1cccc(Cl)c1CO[C@@H]1c2ccc(Cl)cc2S[C@@H]1Cn1ccnc1,92%,4.4 µM,–
Clc1ccc2c(c1)C(OCc1ccsc1Cl)C(Cn1ccnc1)S2 (stereo not given),92%,2.5 µM,–
CN1CCC(C2c3ccccc3CCc3cccnc32)CC1 (stereo not given),–,724 µM,–
NC1CCC(C(=O)N2CCC(=C3c4ccc(Cl)cc4CCc4cccnc43)CC2)CC1 (stereo not given),–,5 µM,–
Clc1ccc(COC2c3cc(Cl)ccc3SC2Cn2ccnc2)c(Cl)c1 (stereo not given),99%,0.2 µM,IC50 [3]: 0.7 µM; Selectivity ratio [4]: 3.5
Fc1ccc2c(c1)[C@@H](OCc1ccc(Cl)cc1Cl)[C@@H](Cn1ccnc1)S2,91%,0.7 µM,IC50 [3]: 18.3 µM; Selectivity ratio [4]: 26.1
Clc1cc(Cl)c2c(c1)[C@@H](OCc1ccsc1Cl)[C@@H](Cn1ccnc1)S2,86%,1.6 µM,IC50 [3]: 16.2 µM; Selectivity ratio [4]: 10.1
Clc1ccc2c(c1)S[C@H](CN1CCOCC1)[C@@H]2OCc1ccsc1Cl,2%,–,–
Clc1ccc2c(c1)S[C@H](Cn1ccnc1)[C@@H]2OCc1cc(Cl)sc1Cl,89%,–,–
Clc1sccc1CO[C@@H]1c2c(ccc3c2CCCC3)S[C@@H]1Cn1ccnc1,90%,0.2 µM,IC50 [3]: 16.8 µM; Selectivity ratio [4]: 84
[O-][n+]1ccc(CN2CCC(=C3c4ccccc4CCc4cccnc43)CC2)cc1,–,1830 µM,–

Compound,inhibition [1],IC50 [2],also measured
Fc1ccc2c(c1)[C@@H](OCc1ccc(Cl)c(Cl)c1)[C@@H](Cn1ccnc1)S2,96%,0.7 µM,IC50 [3]: 9.8 µM; Selectivity ratio [4]: 14
Clc1ccc2c(c1)S[C@H](Cn1ccnc1)[C@@H]2OCc1ccsc1Cl,96%,2.3 µM,–
[O-][S+]1c2cc(Cl)ccc2[C@@H](OCc2ccsc2Cl)[C@H]1Cn1ccnc1 (stereo not given in full),79%,20.8 µM,–
O=C(Nc1ccccn1)N1CCN(C2c3ccc(Cl)cc3CCc3cccnc32)CC1 (stereo not given),–,0.95 µM,–
Clc1ccc2c(c1)S[C@H](Cn1ccnc1)[C@@H]2OCc1c(Cl)sc2ccccc12,68%,2 µM,IC50 [3]: 38 µM; Selectivity ratio [4]: 19
O=C(O)c1ccc(C(=O)N2CCC(=C3c4ccc(Cl)cc4CCc4cccnc43)CC2)cc1,–,5.3 µM,–
O=S1(=O)c2cc(Cl)ccc2C(OCc2ccc(Cl)cc2Cl)C1Cn1ccnc1 (stereo not given),60%,45.9 µM,–
Clc1cccc2c1[C@@H](OCc1ccsc1Cl)[C@@H](Cn1ccnc1)S2,89%,1.3 µM,IC50 [3]: 36.5 µM; Selectivity ratio [4]: 28.1
O=C(Cc1cccnc1)N1CCN(C(c2ccc(Cl)cc2)c2ccccn2)CC1 (stereo not given),–,38.3 µM,–
Clc1ccc2c(c1)S[C@H](Cn1ccnc1)[C@@H]2OCc1cccnc1Cl,–,1.3 µM,IC50 [3]: 3.3 µM; inhibition [7]: 95%; Selectivity ratio [4]: 2.5
C=CCO[C@@H]1c2ccc(Cl)cc2S[C@@H]1Cn1ccnc1,88%,8.5 µM,–
O=C(Cc1ccccc1)N1CCC(=C2c3ccc(Cl)cc3CCc3cccnc32)CC1,–,0.8 µM,–
Cc1cccc2c1[C@@H](O)[C@@H](Cn1ccnc1)S2,14%,266 µM,–
O[C@@H]1c2cc(F)ccc2S[C@@H]1Cn1ccnc1,23%,–,–
O[C@@H]1c2cc(Br)ccc2S[C@@H]1Cn1ccnc1,44%,–,–
O[C@@H]1c2cccc(Cl)c2S[C@@H]1Cn1ccnc1,44%,–,–
Clc1ccc2c(c1)S[C@H](Cn1ccnc1)[C@@H]2OCc1ccc(Cl)s1,88%,2 µM,IC50 [3]: 5 µM; Selectivity ratio [4]: 2.5
CC(C)(C)CC(=O)N1CCC(=C2c3ccc(Cl)cc3CCc3cccnc32)CC1,–,9.8 µM,–
Clc1cc2c(cc1Cl)C(OCc1ccsc1Cl)C(Cn1ccnc1)S2 (stereo not given),93%,1.4 µM,IC50 [3]: 2.9 µM; Selectivity ratio [4]: 2.1
COC(=O)[C@@H](Cc1ccccc1)NC(=O)[C@@H](Cc1c[nH]c2ccccc12)NC(=O)[C@H](Cc1ccccc1)CP(=O)(O)O,–,0.7 µM,–
O=C(Cc1ccncc1)N1CCC(=C2c3ccccc3CCc3ccccc32)CC1,–,1.14 µM,–
OC1c2cc(Cl)ccc2SC1Cn1ccnc1 (stereo not given),–,> 75 µM,–
